“And” between values parts separate entries of the source, which are not always exact repeats. Equal entries are not always repeated. Where two headings read alike, the source gives them in different places.
Key:
human CD1d = human CD1d (Homo sapiens, UniProt P15813); type: binding
Procedure, shortened: (§1)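 Plates coated with goat anti-mouse IgG Fc-gamma antibody, then washed three times with PBS/Tween. Added human or mouse CD1d-Ig dimer (5 μg/mL) mixed with competitor lipid and 18:1 biotinyl-PE (2 μg/mL) in PBS. Bound biotinyl-PE detected with HRP-avidin. Biotinyl-PE Kd obtained by titration without competitor, fitted to Y = (Bmax*X)/(Kd + X). Competitor constants derived by curve fitting.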

mouse CD1d = biological target: T1, mouse CD1d (Mus musculus, UniProt P11609); type: binding; settings: competitor of Biotinyl PE (2 μg/mL), CD1d dimer
T1 sequence (P11609 22-305 limits assumed): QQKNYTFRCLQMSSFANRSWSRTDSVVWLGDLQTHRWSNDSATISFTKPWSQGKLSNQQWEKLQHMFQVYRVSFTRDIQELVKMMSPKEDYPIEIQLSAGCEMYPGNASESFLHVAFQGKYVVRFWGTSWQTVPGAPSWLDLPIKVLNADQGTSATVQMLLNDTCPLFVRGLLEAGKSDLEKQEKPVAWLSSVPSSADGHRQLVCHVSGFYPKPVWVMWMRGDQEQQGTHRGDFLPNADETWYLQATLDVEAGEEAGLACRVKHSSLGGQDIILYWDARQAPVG
T1 sequence (P01887 21-119 partner): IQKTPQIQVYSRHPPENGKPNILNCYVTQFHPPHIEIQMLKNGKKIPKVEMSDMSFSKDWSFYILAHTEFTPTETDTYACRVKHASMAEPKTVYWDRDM
Procedure, shortened: as §1

[1] = system: α-GalCer-induced NKT cell activation; assay: In vivo α-GalCer-induced serum cytokine production; design: species or system C57BL/6 mice; settings: 1 μg α-GalCer intravenously
Procedure, shortened: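 C57BL/6 mice, 6–8 weeks old, kept pathogen-free. Given α-GalCer 1 μg intravenously, with or without the test ganglioside at several concentrations. Serum taken at 2, 6, 12, 24, 48 and 72 h. IFN-γ measured by sandwich ELISA on two dilutions of pooled sera, reported as mean ± SD.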

NKT cells = assay: Staining of NKT cells with lipid-loaded CD1d-Ig dimers; type: cell-based; settings: human and mouse CD1d-Ig dimers loaded overnight
Procedure, shortened: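 Human or mouse CD1d-mouse IgG dimer (1 μg) loaded overnight at 37°C with 1.4 μg lipid or ascites in 50 μL PBS. Used to stain 2 × 10^5 NKT cells on ice for 30 min. Cells washed twice in PBS/5% FBS, then stained with PE rat anti-mouse IgG1 (A85-1) on ice for 30 min; anti-human CD3ε-APC added for human cells. Analysed by flow cytometry.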

[2] = system: CD1d-mediated activation of NKT cells (hybridomas DN32.D3, N38-3C3, N37-1A12); type: cell-based, mouse; settings: 4 h
Procedure, shortened: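 APCs were L cells stably transfected with WT cd1d1 cDNA. Treated with test ganglioside at increasing concentrations for 4 h at 37°C, washed extensively with PBS, then cocultured with hybridomas DN32.D3, N37-1A12 and N38-3C3 for 20–24 h at 37°C. IL-2 measured by sandwich ELISA. Triplicates, mean ± SEM; experiment repeated three times.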

canonical NKT cell = settings: high concentrations; ref [9], [24]; cited from earlier work

`CCCCCCCC/C=C\CCCCCCCC(=O)OC[C@H](COP(=O)(O)OCCNC(=O)CCCCCN)OC(=O)CCCCCCC/C=C\CCCCCCCC` [18:1 PE lipid, 1,2-Dioleoyl-sn-Glycero-3-Phosphoethanolamine-N-(hexanoylamine)] gave an IC50 (human CD1d; read-out: IC50 in hCD1d, competitor of Biotinyl PE (2 μg/mL), CD1d dimer) of 882 ± 125 nM and an IC50 (mouse CD1d; read-out: IC50 in mCD1d) of 843 ± 181 nM.

With `CCCCCCCCCCCCCCCCCCCCCCCCCC(=O)N[C@@H](CO[C@H]1O[C@H](CO)[C@H](O)[C@H](O)[C@H]1O)[C@H](O)[C@H](O)CCCCCCCCCCCCCC` [α-GalCer, α-galactosylceramide] the IC50 (human CD1d) was 84 ± 10 nM, the IC50 (mouse CD1d; IC50 in mCD1d) was 95 nM and 95.1 nM and the “time at which serum IFN-γ production was detectable” value [1] was 2 h. For the same molecule, the “time of peak serum IFN-γ production” value [1] was 24 h, the “time of return of serum IFN-γ to baseline” value [1] was ≤ 48 h and the “binding of lipid-loaded CD1d-Ig dimers to NKT cells” value (NKT cells) was “bound to NKT cells”.

With GT1b the “inhibition of CD1d-mediated activation of NKT cells” value ([2]; increasing doses of purified ganglioside, IL-2 (Fig 3A-C)) was “Only GD3 inhibited”.

In the case of gangliotriaosylceramide [Gg3Cer], the “reduction in NKT cell activation” value ([2]; gangliosides 5μg/ml, IL-2 (Fig 3D)) is listed as “only incubation with GD3 resulted in a significant reduction” and the “inhibition of canonical NKT cell activation” value (canonical NKT cell) is listed as “inhibit canonical NKT cell activation when used at high concentrations”.
